This note sets out measurements from ChEMBL document CHEMBL1671691 (Antimicrob Agents Chemother, 2010).

For orientation: EC50 means the concentration giving half of the maximal effect.

Activity calls are given as the source filed them. The rule behind the calls is not given here.

Test [1] relates to Influenza A virus. The test is described as follows: Antiviral activity against 0.001 MOI adamantane-resistant zanamivir-,oseltamivir-susceptible Influenza A virus (A/pdm/Mexico/4604/2009(H1N1)) harboring M2 V28I, S31N mutant infected in MDCK cells assessed as determination of viral titer in cell culture at 1.6 uM after 24 hrs by immunofluorescence assay. Type of test: functional, organism-based. The settings on record: Influenza A virus (A/Mexico/4604/2009(H1N1)). A digest of the protocol:
(§1)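 Focus inhibition assay: confluent MDCK monolayers infected at MOI ∼0.001–0.1. Adsorption 1 h at 4°C, washed twice, then DMEM with 2 μg/ml TPCK-trypsin and drug for 24 h at 37°C. Cells fixed in methanol/acetic acid at −20°C, immunostained with anti-NP monoclonals and FITC secondary, and foci counted. Supernatants also titrated by focus assay. Quadruplicate on two occasions.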

Test [2] relates to Influenza A virus. The test is described as follows: Antiviral activity against adamantane-resistant zanamivir-,oseltamivir-susceptible Influenza A virus (A/pdm/California/05/2009 (H1N1)) harboring M2 V28I, S31N mutant infected in MDCK cells assessed as inhibition of viral replication after 3 days by microscopic analysis using crystal violet stain. Type of test: functional, organism-based, Influenza A virus (A/California/05/2009(H1N1)).

Test [3] relates to Influenza A virus. Nature of the test: Antiviral activity against adamantane-resistant zanamivir-,oseltamivir-susceptible Influenza A virus (A/pdm/Mexico/4604/2009 (H1N1)) harboring M2 V28I, S31N mutant infected in MDCK cells assessed as inhibition of viral replication after 3 days by microscopic analysis using crystal violet stain. Type of test: functional, organism-based, Influenza A virus (A/Mexico/4604/2009(H1N1)).

The test system of test [4] is Influenza A virus. Nature of the test: Antiviral activity against oseltamivir-susceptible zanamivir-, adamantane-resistant Influenza A virus (A/Wuhan/395/1995-like (H3N2)) harboring neuraminidase E119V mutant infected in MDCK cells assessed as inhibition of viral replication after 3 days by microscopic analysis using crystal violet stain. Type of test: functional, organism-based.

For test [5], the system named is Influenza A virus. The test is described as follows: Antiviral activity against Influenza A virus (A/Washington/29/2009(H1N1)) harboring neuraminidase H275Y mutant infected in MDCK cells from ATCC assessed as log reduction in viral titer at 1.6 uM after 24 hrs by immunofluorescent assay. Type of test: functional. A digest of the protocol: (§2)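 Yield reduction in MDCK-ATCC or MDCK-Mill Hill cells infected at MOI ∼0.01. Adsorption 1 h at 4°C, washed, then DMEM with 2 μg/ml TPCK-trypsin and drug. At 24 h, supernatants were titrated by immunofluorescent focus assay on MDCK cells with anti-NP monoclonals and FITC secondary. Titres as log10 FFU per 100 μl; detection limit <10 FFU. Quadruplicate, mean ± SD.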

Test [6] concerns Influenza A virus. The test is described as follows: Antiviral activity against Influenza A virus (A/Washington/29/2009(H1N1)) harboring neuraminidase H275Y mutant infected in MDCK cells from Mill Hill assessed as log reduction in viral titer at 1.6 uM after 24 hrs by immunofluorescent assay. The test is classed as functional. A digest of the protocol:
as §2

In test [7] the test system is Influenza A virus. Nature of the test: Antiviral activity against Influenza A virus (A/Washington/29/2009(H1N1)) harboring neuraminidase H275Y mutant infected in MDCK cells from ATCC assessed as inhibition of viral replication after 3 days by microscopic analysis using crystal violet stain. The test is classed as functional. The gist of the method:
(§3)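 Confluent MDCK-ATCC monolayers infected with virus diluted to give 15–45 plaques/well. Adsorption 1 h at 37°C without drug, then washed. Overlaid with 0.8% agarose in MEM containing drug plus TPCK-trypsin: 3 μg/ml for seasonal viruses, 2 μg/ml for 2009 A(H1N1). Incubated 3 days at 37°C, 5% CO2. Ethanol-fixed, crystal violet-stained, plaques counted. EC50 by curve fit; duplicates on three occasions, mean ± SD.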

Test [8] deals with Influenza A virus. The test is described as follows: Antiviral activity against oseltamivir-susceptible zanamivir-, adamantane-resistant Influenza A virus (A/Bethesda/956/2006(H3N2)) harboring neuraminidase R292K mutant and M2 S31N mutant infected in MDCK cells assessed as inhibition of viral replication after 3 days by microscopic analysis using crystal violet stain. The test is classed as functional, organism-based.

The test system of test [9] is Influenza A virus. Nature of the test: Antiviral activity against Influenza A virus (A/Washington/29/2009(H1N1)) harboring neuraminidase H275Y mutant infected in MDCK cells from Mill Hill assessed as inhibition of viral replication after 3 days by microscopic analysis using crystal violet stain. The test is classed as functional.
In test [10] the test system is Influenza A virus. The test is described as follows: Antiviral activity against adamantane-resistant zanamivir-,oseltamivir-susceptible Influenza A virus (A/pdm/California/04/2009(H1N1)) harboring M2 V28I, S31N mutant infected in MDCK cells assessed as determination of viral titer in cell culture at 128 uM after 24 hrs by immunofluorescence assay. As to conditions: A/California/04/2009(H1N1). The test is classed as functional, organism-based.

For test [11], the system named is Influenza B virus. Nature of the test: Antiviral activity against oseltamivir-susceptible zanamivir-, adamantane-resistant Influenza B virus B/Memphis/20/1996 harboring neuraminidase R152K mutant infected in MDCK cells assessed as inhibition of viral replication after 3 days by microscopic analysis using crystal violet stain. The test is classed as functional, cell-based, B/Memphis/20/96.

For test [12], the system named is Influenza A virus. Nature of the test: Antiviral activity against adamantane-resistant zanamivir-,oseltamivir-susceptible Influenza A virus (A/pdm/New York/18/2009 (H1N1)) harboring M2 V28I, S31N mutant infected in MDCK cells assessed as inhibition of viral replication after 3 days by microscopic analysis using crystal violet stain. The test is classed as functional, organism-based, Influenza A virus (A/New York/18/2009(H1N1)). The gist of the method: (§4)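 Plaque reduction on confluent MDCK-ATCC monolayers: pretitrated virus (15–45 plaques per well) adsorbed 1 h at 37°C without drug, then washed with PBS. Agarose overlay (0.8%, in MEM) with drug added, 3 days at 37°C. Cells fixed with 70% ethanol, stained with crystal violet, plaques counted. EC50 from curve fitting, averaged over three separate experiments in duplicate, ± SD.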

Test [13] has as its system Influenza A virus. Nature of the test: Antiviral activity against adamantane-resistant zanamivir-,oseltamivir-susceptible Influenza A virus (A/pdm/California/04/2009 (H1N1)) harboring M2 V28I, S31N mutant infected in MDCK cells assessed as inhibition of viral replication after 3 days by microscopic analysis using crystal violet stain. The test is classed as functional, organism-based, A/California/04/2009(H1N1). The gist of the method:
as §4

The test system of test [14] is Influenza A virus. The test is described as follows: Antiviral activity against 0.001 MOI adamantane-resistant zanamivir-,oseltamivir-susceptible Influenza A virus (A/pdm/California/04/2009(H1N1)) harboring M2 V28I, S31N mutant infected in MDCK cells assessed as determination of viral titer in cell culture at 1.6 uM after 24 hrs by immunofluorescence assay. The test is classed as functional, organism-based. As to conditions: A/California/04/2009(H1N1). A digest of the protocol: as §1

The subject of test [15] is Influenza A virus. Nature of the test: Antiviral activity against Influenza A virus (A/Illinois/10/2009(H1N1)) harboring neuraminidase H275Y mutant infected in MDCK cells from Mill Hill assessed as log reduction in viral titer at 1.6 uM after 24 hrs by immunofluorescent assay. Type of test: functional. The gist of the method:
as §2

The test system of test [16] is Influenza B virus. The test is described as follows: microbe, parasite or virus in culture. As to conditions: B/New York/22/2008, MDCK, 72 h.
In test [17] the test system is Influenza A virus. The test is described as follows: Antiviral activity against oseltamivir-susceptible zanamivir-, adamantane-resistant Influenza A virus (A/Luhansk/18/2008(H1N1)) harboring neuraminidase H274Y mutant and M2 G34E mutant infected in MDCK cells assessed as inhibition of viral replication after 3 days by microscopic analysis using crystal violet stain. The test is classed as functional, organism-based.

Test [18] relates to Influenza A virus. The test is described as follows: Antiviral activity against adamantane-resistant zanamivir-,oseltamivir-susceptible Influenza A virus (A/Massachusetts/03/2009(H3N2)) harboring M2 S31N mutant infected in MDCK cells assessed as inhibition of viral replication after 3 days by microscopic analysis using crystal violet stain. Type of test: functional, organism-based. A digest of the protocol: as §3

In test [19] the test system is Influenza A virus. The test is described as follows: Antiviral activity against adamantane-resistant zanamivir-,oseltamivir-susceptible Influenza A virus (A/New York/34/2008(H1N1)) harboring M2 L26I mutant infected in MDCK cells assessed as inhibition of viral replication after 3 days by microscopic analysis using crystal violet stain. The test is classed as functional, organism-based. The gist of the method:
as §3

As for `NC(=O)c1nc(F)cnc1O` [FAVIPIRAVIR], the outcome with Influenza A virus [1], in the test on Influenza A virus [10] and in the test with Influenza A virus [14] was Active. In addition, the EC50 in the test with Influenza A virus [2] amounted to 0.83 µM; in the test on Influenza A virus [3], 1.21 µM; in the test on Influenza A virus [4] it was 5.41 µM; in the test on Influenza A virus [8], 1.21 µM; with Influenza B virus [11], 0.57 µM; with Influenza A virus [12] it was 0.89 µM. For the same molecule, the EC50 with Influenza A virus [13] was 1.97 µM; in the test with Influenza B virus [16] it was 5.3 µM; in the test with Influenza A virus [17] it was 2.93 µM; with Influenza A virus [18], 4.2 µM; in the test with Influenza A virus [19] it was 0.19 µM. Further, the log10FFU came to 4.2 in the test with Influenza A virus [5]; 5.4 with Influenza A virus [6]; 0.78 in the test with Influenza A virus [7]; 6.32 with Influenza A virus [9]; 4.5 in the test with Influenza A virus [15].
